Hep lipid drop = modulators of hepatic lipid droplet formation | AML12 mouse hepatocytes, oleate lipid droplets, BODIPY imaging | inhibition, % at 6.5 µM | 240,000 compounds, 0.4% hits | AID 1656;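 active means lipid droplet intensity inhibited by at least 50%, with more than 500 cells counted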
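Material – mouse AML12 hepatocyte cell line, fixed after treatment · Compound dosing – one dose, 6.5 µM compound · Times – compound with oleate, overnight · Measured by – Image-based BODIPY and DAPI two-channel analysis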
CHT inh = inhibitors of human choline transporter CHT; Q9GZV3; CHT-expressing cells, membrane potential dye, choline response; hits give low values; B-score at 10 µM; 310,000 compounds, 0.86% hits;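 active means B-score over 3 SD under the library average, and starting fluorescence ratio not unusually high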;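 further: choline stimulus applied at its EC90 after an EC20 pre-addition; B-score computed on integrated fluorescence ratio after choline addition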
Target sequence (Q9GZV3 whole entry, looked up): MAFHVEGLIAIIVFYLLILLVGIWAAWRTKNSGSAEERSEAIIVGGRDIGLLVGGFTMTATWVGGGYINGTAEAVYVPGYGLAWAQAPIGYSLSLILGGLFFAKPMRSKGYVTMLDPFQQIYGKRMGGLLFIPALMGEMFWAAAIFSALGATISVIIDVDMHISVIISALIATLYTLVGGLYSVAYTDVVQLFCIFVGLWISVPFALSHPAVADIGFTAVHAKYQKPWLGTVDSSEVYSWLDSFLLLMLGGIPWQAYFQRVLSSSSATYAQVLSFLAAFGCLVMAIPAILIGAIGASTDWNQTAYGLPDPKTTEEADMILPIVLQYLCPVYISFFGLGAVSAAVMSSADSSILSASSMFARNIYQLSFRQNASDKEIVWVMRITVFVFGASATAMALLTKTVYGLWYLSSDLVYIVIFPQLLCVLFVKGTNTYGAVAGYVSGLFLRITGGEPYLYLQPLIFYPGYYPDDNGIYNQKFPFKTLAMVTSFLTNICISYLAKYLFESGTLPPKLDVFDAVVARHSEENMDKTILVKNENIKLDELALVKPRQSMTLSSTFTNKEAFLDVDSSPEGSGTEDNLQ
CHT allo act = allosterically activates the human high affinity choline transporter | CHT-expressing cells, membrane potential dye, choline EC20; hits give high values; LV-AA mutant CHT in HEK293 cells | B-score at 10 µM | 310,000 compounds, 0.49% hits;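 active means initial fluorescence not abnormally high and integrated response B-score, plate-corrected, over 3 SD above library mean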
PHOSPHO1 block = blocks human PHOSPHO1 phosphatase activity. 290,000 compounds, 1.1% hits. recombinant PHOSPHO1, absorbance phosphatase assay. inhibition, % at 13.3 µM. Q8TCT1; in the data active means inhibition above about 60%
HSF1 inh = HSF1 inhibition | AID 2098 | 300,000 compounds, 0.77% hits | NIH3T3-HGL HSE-luciferase, MG132-induced, luminescence 8 h; hits give low values | activity change, negative = inhibition, % at 7.5 µM (by protocol);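 active means more than half of replicate wells show activity change below -50%, luminescence cut by over half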;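 further: luciferase reports HSF-1 transcriptional activity via heat shock element; 0% = median of DMSO wells and -100% = zero luminescence signal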
HSF1 activator = increases HSF-1 driven luciferase reporter signal | 300,000 compounds, 1.7% hits | activation, % at 9 µM | NIH3T3-HGL HSF-1 luciferase reporter, MG132, 8 h; 100% = twice DMSO control signal;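 active means mean replicate activation of at least 50% with a set share of replicates each reaching 50%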;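 further: 0% = median of the neutral control wells and 100% = twice that signal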
CHT activ conf = confirmation of human choline transporter (CHT) activators; 2,500 compounds, 91% hits; shares compounds with CHT allo act; activation, % at 10 µM; CHT-expressing cells, membrane potential dye fluorescence (FDSS); % of choline EC20–EC90 response window; HEK293 expressing CHT LV-AA mutant; choline added at its EC20;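 active means primary screen active, with duplicate mean activation above negative control mean plus 3 SD, cut at about 11% in these data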
HEK293 MP dye = counter-screen for CHT activators: effect in parental HEK293 cells; shares compounds with CHT allo act; membrane potential dye fluorescence (FDSS); measured after EC20 choline addition; ratio readout change at 10 µM, hits read low; 2,500 compounds, 62% hits; AID 623908;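 active means duplicate-averaged ratio beyond 3 SD from buffer wells, up or down, though filed actives are nearly all decreases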
* = called active by the depositor. This is a sample that favours compounds with a hit; in the whole collection about 4.9% have one here.

Screening COc1ccc(C(=O)Nc2cc(C(=O)c3ccccc3)c(C)oc2=O)cc1 returned CHT inh inactive, CHT allo act inactive, PHOSPHO1 block 18, HSF1 inh 34 and HSF1 activator 38.
`Cc1cc2cc(C#N)c(N3CCOCC3)nc2cc1Cl` gave Hep lipid drop 4, CHT inh inactive, CHT allo act inactive, PHOSPHO1 block 7, HSF1 inh 2 and HSF1 activator 21.
Screening COc1cc(OC)c(-c2nc3cnccc3n2C)cc1OC returned Hep lipid drop 2, CHT inh inactive, CHT allo act 6.6*, PHOSPHO1 block 26, HSF1 inh -12, HSF1 activator -12, CHT activ conf 55* and HEK293 MP dye -53*.
COc1cc(-c2noc(C)c2C#Cc2ccccn2)cc(OC)c1OC was read as CHT inh inactive, CHT allo act 9.5*, PHOSPHO1 block -2, HSF1 inh -10, HSF1 activator -20, CHT activ conf 30* and HEK293 MP dye inactive.
Screening COc1ccc(OC)c(C(c2nnnn2Cc2ccccc2)N2CCN(C3CCCCC3)CC2)c1 (configuration not stated) returned Hep lipid drop -9, CHT inh inactive, CHT allo act inactive, PHOSPHO1 block -4, HSF1 inh -3, HSF1 activator 10, CHT activ conf 10* and HEK293 MP dye inactive.
`COc1ccc(C(=O)NC(=S)NNC(=O)COc2ccccc2)cc1` gave Hep lipid drop 2, CHT inh inactive, CHT allo act inactive, PHOSPHO1 block 25, HSF1 inh 4 and HSF1 activator 17.
CCCCCCCCSc1nnc2[nH]c(=O)cc(N)n12 was read as Hep lipid drop -7, CHT inh inactive, CHT allo act inactive, PHOSPHO1 block -1, HSF1 inh -5 and HSF1 activator 11.
Screening CCc1ccc(CNC(=O)CC2C(=O)NCCN2Cc2ccccc2F)nc1 (configuration not stated) returned Hep lipid drop -3, CHT inh inactive, CHT allo act inactive, PHOSPHO1 block 29, HSF1 inh -1 and HSF1 activator 3.
For CN1CCN(c2ccccc2NC(=O)c2ccc(N3CCCC3)c([N+](=O)[O-])c2)CC1 the results were Hep lipid drop 11, CHT inh inactive, CHT allo act inactive, PHOSPHO1 block 20, HSF1 inh -4, HSF1 activator -2, CHT activ conf 18* and HEK293 MP dye -44*.
Nc1ccc(C#Cc2ccc3oc4ccccc4c(=O)c3c2)cc1 was read as CHT inh inactive, CHT allo act inactive, HSF1 inh 4 and HSF1 activator 2.
C=CCNC(=S)N/N=C(\C)c1cccc(NC(C)=O)c1 was read as Hep lipid drop -8, CHT inh inactive, CHT allo act inactive, PHOSPHO1 block -73, HSF1 inh 12 and HSF1 activator 2.
`c1ccc(Cn2c[n+](Cc3ccccc3)c3ccccc32)cc1` gave Hep lipid drop -6, CHT inh inactive, CHT allo act inactive, PHOSPHO1 block 46, HSF1 inh -4, HSF1 activator -3, CHT activ conf 46* and HEK293 MP dye inactive.
For CCN1CCN(CC(=O)c2c(C)n(C)c3ccc(OC)cc23)CC1 the results were CHT inh inactive, CHT allo act inactive, PHOSPHO1 block 33, CHT activ conf 53* and HEK293 MP dye -33*.
O=C(NCCCN1CCCC1=O)C1CCN(S(=O)(=O)c2cccc(C(F)(F)F)c2)CC1 was read as CHT inh inactive, CHT allo act inactive, HSF1 inh 4 and HSF1 activator -8.

High-throughput results (PubChem)
